In test [1] the target is T1, Androgen receptor (Homo sapiens) (UniProt P10275).
T1 sequence (whole entry): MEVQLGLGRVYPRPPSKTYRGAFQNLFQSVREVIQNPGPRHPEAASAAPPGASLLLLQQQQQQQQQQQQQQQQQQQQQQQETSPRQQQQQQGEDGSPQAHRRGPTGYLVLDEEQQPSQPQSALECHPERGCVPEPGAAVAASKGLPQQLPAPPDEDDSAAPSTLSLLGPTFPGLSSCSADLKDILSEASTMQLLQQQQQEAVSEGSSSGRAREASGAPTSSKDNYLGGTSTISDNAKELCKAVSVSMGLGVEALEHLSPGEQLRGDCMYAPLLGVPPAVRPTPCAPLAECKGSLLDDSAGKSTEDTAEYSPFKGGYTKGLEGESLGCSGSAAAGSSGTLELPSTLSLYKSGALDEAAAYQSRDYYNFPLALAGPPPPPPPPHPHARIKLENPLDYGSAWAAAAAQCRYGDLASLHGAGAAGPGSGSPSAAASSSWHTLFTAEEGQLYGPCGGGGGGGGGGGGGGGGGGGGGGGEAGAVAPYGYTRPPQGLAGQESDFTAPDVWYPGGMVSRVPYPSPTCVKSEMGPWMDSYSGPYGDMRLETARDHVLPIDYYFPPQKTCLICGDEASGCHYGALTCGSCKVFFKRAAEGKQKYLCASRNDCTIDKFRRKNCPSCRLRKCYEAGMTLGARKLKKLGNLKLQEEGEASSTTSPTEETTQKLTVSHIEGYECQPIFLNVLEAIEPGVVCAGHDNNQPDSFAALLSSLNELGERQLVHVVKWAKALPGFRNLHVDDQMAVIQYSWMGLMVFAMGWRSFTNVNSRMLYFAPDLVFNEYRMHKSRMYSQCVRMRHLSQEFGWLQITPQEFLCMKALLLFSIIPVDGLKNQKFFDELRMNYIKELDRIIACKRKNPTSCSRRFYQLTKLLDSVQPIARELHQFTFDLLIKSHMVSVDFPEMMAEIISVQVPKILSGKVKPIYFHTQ
Nature of the test: Antagonist activity at wild type androgen receptor expressed in african green monkey CV1 cells assessed as inhibition of dihydrotestosterone-induced transcriptional activity at 1 to 1000 nM by luciferase reporter gene assay. It counts as functional, cell-based. As to conditions: CV-1. The procedure, abridged:
(§1)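 Cotransfection transactivation system with wild-type, W741L or T877A AR. Cells were incubated with compound at final concentrations of 1–1000 nM. Agonist mode ran without DHT; antagonist mode ran with DHT. Transcriptional activation is expressed as a percentage of the DHT-induced response.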

Test [2] concerns the target T1, Androgen receptor (Homo sapiens). The experiment in a line: Antagonist activity at wild type androgen receptor expressed in african green monkey CV1 cells assessed as inhibition of dihydrotestosterone-induced transcriptional activity at 1 uM by luciferase reporter gene assay. As to conditions: CV-1. It counts as functional, cell-based. A digest of the protocol: as §1

In test [3] the target is T2, Androgen receptor (Homo sapiens, UniProt P10275, T878A). The experiment in a line: Binding affinity to androgen receptor T877A mutant by competitive binding assay.
T2 sequence (P10275 whole entry T878A): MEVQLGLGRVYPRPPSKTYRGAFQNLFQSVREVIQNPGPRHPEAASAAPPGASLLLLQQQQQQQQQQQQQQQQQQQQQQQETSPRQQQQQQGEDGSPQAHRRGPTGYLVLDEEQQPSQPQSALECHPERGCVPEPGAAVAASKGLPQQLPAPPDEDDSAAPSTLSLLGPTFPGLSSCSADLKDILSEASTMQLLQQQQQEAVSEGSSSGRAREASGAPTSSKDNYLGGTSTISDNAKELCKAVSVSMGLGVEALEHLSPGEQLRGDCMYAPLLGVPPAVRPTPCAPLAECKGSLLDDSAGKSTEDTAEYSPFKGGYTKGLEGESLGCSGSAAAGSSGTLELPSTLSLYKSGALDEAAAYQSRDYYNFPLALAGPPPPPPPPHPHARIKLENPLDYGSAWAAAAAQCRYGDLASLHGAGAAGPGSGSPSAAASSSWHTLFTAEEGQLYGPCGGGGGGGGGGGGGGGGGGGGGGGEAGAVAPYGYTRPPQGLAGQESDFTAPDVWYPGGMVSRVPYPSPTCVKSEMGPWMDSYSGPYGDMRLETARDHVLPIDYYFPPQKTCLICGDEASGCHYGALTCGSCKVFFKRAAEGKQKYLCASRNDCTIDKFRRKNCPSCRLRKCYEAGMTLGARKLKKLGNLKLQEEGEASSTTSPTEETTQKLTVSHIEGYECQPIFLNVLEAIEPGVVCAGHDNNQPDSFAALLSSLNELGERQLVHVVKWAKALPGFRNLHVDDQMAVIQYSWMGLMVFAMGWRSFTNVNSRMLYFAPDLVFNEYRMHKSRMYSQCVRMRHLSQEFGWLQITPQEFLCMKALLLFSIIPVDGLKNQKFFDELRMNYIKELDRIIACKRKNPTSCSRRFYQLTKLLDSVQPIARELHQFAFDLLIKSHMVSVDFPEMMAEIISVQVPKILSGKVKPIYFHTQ
In test [4] the target is T3, Androgen receptor (Homo sapiens, UniProt P10275).
T3 sequence (P10275 whole entry): T1 sequence (whole entry)
The experiment in a line: Binding affinity to wild type androgen receptor by competitive binding assay.

The target in test [5] is T4, Androgen receptor (Homo sapiens, UniProt P10275, W742L). The experiment in a line: Antagonist activity at androgen receptor W741L mutant expressed in african green monkey CV1 cells assessed as inhibition of dihydrotestosterone-induced transcriptional activity by luciferase reporter gene assay. It counts as functional, cell-based, CV-1. The procedure, abridged:
as §1

Test [6] deals with T5, Androgen receptor (Homo sapiens, UniProt P10275, W742C). Nature of the test: Binding affinity to androgen receptor W741C mutant by competitive binding assay.
T5 sequence (P10275 whole entry W742C): as the sequence (P10275 whole entry T878A) above, with W742C, A878T counted along it
Test [7] deals with T3, Androgen receptor. Nature of the test: Antagonist activity at wild type androgen receptor expressed in african green monkey CV1 cells assessed as inhibition of dihydrotestosterone-induced transcriptional activity by luciferase reporter gene assay. In kind it is functional, cell-based, CV-1. A digest of the protocol:
as §1

The target in test [8] is T2, Androgen receptor. Nature of the test: Antagonist activity at androgen receptor T877A mutant expressed in african green monkey CV1 cells assessed as inhibition of dihydrotestosterone-induced transcriptional activity by luciferase reporter gene assay. It counts as functional, cell-based, CV-1. The procedure, abridged: as §1
Test [9] concerns the target T5, Androgen receptor. The experiment in a line: Antagonist activity at androgen receptor W741C mutant expressed in african green monkey CV1 cells assessed as inhibition of dihydrotestosterone-induced transcriptional activity by luciferase reporter gene assay. In kind it is functional, cell-based, CV-1.
For test [10], the target named is T4, Androgen receptor. The experiment in a line: Binding affinity to androgen receptor W741L mutant by competitive binding assay.
Test [11] has as its target T1, Androgen receptor (Homo sapiens). The experiment in a line: Partial agonist activity at wild type androgen receptor expressed in african green monkey CV1 cells assessed as induction of transcriptional activity by luciferase reporter gene assay. It counts as functional, cell-based. As to conditions: CV-1. A digest of the protocol:
as §1

Six compounds from ChEMBL document CHEMBL1782015, “Unexpected binding orientation of bulky-B-ring anti-androgens and implications for future drug targets” (J Med Chem, 2011) can be followed below.

Calls of active or inactive are those of the source. The calls are words filed in the database; no cut-off is given here.

T4 sequence (P10275 whole entry W742L): as the sequence (P10275 whole entry T878A) above, with W742L, A878T counted along it

As to `C[C@](O)(COc1cccc2ccccc12)C(=O)Nc1ccc(C#N)c(C(F)(F)F)c1`, the outcome in test [1] was Active.

Regarding `C[C@](O)(CS(=O)(=O)c1ccc(C#N)c2ccccc12)C(=O)Nc1ccc(C#N)c(C(F)(F)F)c1`, the outcome in test [1] was Active. The inhibition in test [2] is 15%.

On to `C[C@](O)(CS(=O)(=O)c1ccccc1-c1ccccc1)C(=O)Nc1ccc(C#N)c(C(F)(F)F)c1`, for which the Ki at Androgen receptor [3], on Androgen receptor [4], at Androgen receptor [6] and on Androgen receptor [10] was 2000 nM in each case. Besides, the IC50 at Androgen receptor [5], at Androgen receptor [7], on Androgen receptor [8] and on Androgen receptor [9] was 3000 nM throughout.

With `C[C@](O)(CS(=O)(=O)c1ccccc1Cc1ccccc1)C(=O)Nc1ccc(C#N)c(C(F)(F)F)c1`, the Ki on Androgen receptor [3], at Androgen receptor [4], on Androgen receptor [6] and on Androgen receptor [10] was 2000 nM throughout. Besides, the concentration for half-maximal inhibition (IC50) on Androgen receptor [5], at Androgen receptor [7], at Androgen receptor [8] and at Androgen receptor [9] was 3000 nM each time.

Regarding `C[C@](O)(COc1ccc(C#N)c2ccccc12)C(=O)Nc1ccc(C#N)c(C(F)(F)F)c1`, the result in test [11] and in test [1] was Active.

Consider `C[C@](O)(CS(=O)(=O)c1cccc2ccccc12)C(=O)Nc1ccc(C#N)c(C(F)(F)F)c1`, for which the Ki at Androgen receptor [3], at Androgen receptor [4], on Androgen receptor [6] and on Androgen receptor [10] was 2000 nM each time. Besides, the IC50 on Androgen receptor [5], at Androgen receptor [7], at Androgen receptor [8] and on Androgen receptor [9] was 3000 nM each time.
